Results as given in PubChem BioAssay.
Activity calls are given as the source filed them. Unless noted, no stated cut-off is given here; in the data, active means inhibition above about 30%; inactive means the rest.

How the values were obtained:
[1] = Her2 expression decrease, cell viability multiplex – SKBR3 breast tumor cells, AlphaScreen, ATP viability, primary screen (AID 461;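 active means Her2 level under about 52% in both replicate screens, with viability over 70% of control, limit read from the data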;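 on Her2 level: lower value means less Her2 protein in the cells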;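 on viability: percent of carrier control wells set as 100% viability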); details: SKBR3 Her2 protein level, 18-24 h, measured here: SKBR3 viability, ATP luminescence, at 10 µM
[2] = target: Receptor tyrosine-protein kinase erbB-2 (Homo sapiens) (UniProt P04626); assay: as above; details: 18-24 h, at 10 µM, stronger effect = lower value
[3] = reduced viability of SK-BR-3 breast cancer cells – cell-based, 24 h, human, pilot screen (AID 572;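 active means viability at or below 10% of carrier control in both of two separate runs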;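 further: compound exposure lasted between 18 and 24 h rather than exactly 24 h; 100% = carrier-treated control wells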); details: SK-BR-3 viability, CellTiter-Glo luminescence, at 10 µM, stronger effect = lower value
[4] = HUVEC growth inhibition – cell-based, human, primary screen (AID 575;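 active means viability at or below 30% in both replicate assays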;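 further: 100% = median of untreated cell wells with 0.1% DMSO on each plate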); details: HUVEC proliferation, CellTiter-Glo luminescence, 72 h; at 10 µM; stronger effect = lower value
Method in brief: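 Test system: HUVEC primary cells. Quantity: 1250 endothelial cells in each well. Dosing: single-point 10 µM, DMSO 0.1% final. Incubation: 72 h treatment at 37 °C. Measured by: CTG luminescence. Control set: DMSO cell controls and MePR drug controls. Plate: collagen-coated 384-well format.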

[5] = MRP1 drug-resistance reversers in H69AR cells – cell-based, doxorubicin co-treatment, pilot screen (AID 601;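 active means viability loss from added drug above about 55%, and viability with drug at most 40%, in both replicates, limit read from the data, passing the limit was not always enough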); details: CellTiter-Glo, 72 h, at 10 µM; for differential viability (reversal): stronger effect = higher value
[6] = yeast transport mutant growth inhibition pilot in 384-well plates, post-Golgi transport modulator project (AID 636; in the data active means inhibition above about 31%); details: absorbance 615 nm, about 18 h, stronger effect = higher value
[7] = growth suppression of yeast trafficking mutant, preliminary HTS, modulators of trafficking downstream of Golgi apparatus project, 1536-format plate, OD 615 nm (AID 637); details: yeast transport mutant growth, absorbance 615 nm, 18 h; stronger effect = higher value
[8] = H69AR cells + 2 uM doxorubicin, measured here: viability with 2 uM doxorubicin, stronger effect = lower value
[9] = H69AR cells, compound alone cytotoxicity

Sequence of Receptor tyrosine-protein kinase erbB-2 (Homo sapiens) (P04626 whole entry, looked up): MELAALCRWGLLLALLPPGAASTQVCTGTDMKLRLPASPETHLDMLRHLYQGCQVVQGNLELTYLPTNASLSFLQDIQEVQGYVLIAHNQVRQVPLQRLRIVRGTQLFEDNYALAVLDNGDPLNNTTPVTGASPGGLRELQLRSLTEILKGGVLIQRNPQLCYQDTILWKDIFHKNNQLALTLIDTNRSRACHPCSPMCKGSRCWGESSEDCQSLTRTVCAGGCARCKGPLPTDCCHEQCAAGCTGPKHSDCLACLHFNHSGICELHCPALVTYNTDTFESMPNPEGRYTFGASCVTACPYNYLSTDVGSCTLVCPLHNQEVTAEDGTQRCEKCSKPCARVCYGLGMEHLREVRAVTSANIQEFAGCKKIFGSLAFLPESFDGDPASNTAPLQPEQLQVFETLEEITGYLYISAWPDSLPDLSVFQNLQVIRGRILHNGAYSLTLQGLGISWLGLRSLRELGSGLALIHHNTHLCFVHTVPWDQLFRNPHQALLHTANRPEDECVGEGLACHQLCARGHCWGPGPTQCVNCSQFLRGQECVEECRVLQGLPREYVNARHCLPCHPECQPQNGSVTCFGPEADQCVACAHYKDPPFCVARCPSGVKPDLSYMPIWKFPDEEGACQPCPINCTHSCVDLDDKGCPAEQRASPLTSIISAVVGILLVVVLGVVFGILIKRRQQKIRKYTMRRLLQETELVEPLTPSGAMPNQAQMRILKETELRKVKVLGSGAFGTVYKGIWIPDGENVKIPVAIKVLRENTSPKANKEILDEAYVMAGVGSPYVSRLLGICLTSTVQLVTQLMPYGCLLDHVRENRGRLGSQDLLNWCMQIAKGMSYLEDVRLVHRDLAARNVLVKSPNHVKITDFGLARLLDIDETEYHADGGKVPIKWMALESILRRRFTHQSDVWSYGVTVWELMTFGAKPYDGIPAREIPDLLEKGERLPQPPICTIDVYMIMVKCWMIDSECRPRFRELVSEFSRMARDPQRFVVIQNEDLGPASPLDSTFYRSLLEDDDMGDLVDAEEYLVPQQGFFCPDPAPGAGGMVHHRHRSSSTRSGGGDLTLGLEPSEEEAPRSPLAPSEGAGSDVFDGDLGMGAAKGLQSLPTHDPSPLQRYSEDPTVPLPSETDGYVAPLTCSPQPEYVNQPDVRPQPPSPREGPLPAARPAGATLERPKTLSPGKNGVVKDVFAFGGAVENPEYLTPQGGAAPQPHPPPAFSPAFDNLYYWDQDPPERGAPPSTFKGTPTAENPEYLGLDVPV

Row | SMILES | viability [1] [%] | Her2 level [2] | viability [3] | viability [4] | differential viability (reversal) ([5]; H69AR cells + 2 uM doxorubicin) | viability [5, 8] [%] | viability [5, 9] [%] | inhibition [6] | inhibition [7]
1 | Cn1c(Cc2ccccc2)nnc1SCC(=O)c1ccc(Br)s1 | 97.5 | 83.5% (inactive) | 97.5% (inactive) | 81.4% (inactive) | -4.43% (inactive) | 53.9 | 49.4 | -2.08% (inactive) | -5.4% (inactive)
2 | Cc1c(C(=O)NC2CCCc3ccccc32)oc2ccc(S(=O)(=O)N3CCOCC3)cc12 (stereo unspecified) | 94.5 | 89.5% (inactive) | 94.5% (inactive) | 84.9% (inactive) | 1.53% (inactive) | 50.7 | 52.2 | -2% (inactive) | 1.29% (inactive)
3 | Cc1ccc(Cn2c(C)nc3c(c2=O)c2nc4ccccc4nc2n3Cc2ccco2)cc1 | 118 | 71.5% (inactive) | 118% (inactive) | 54.9% (inactive) | -1.46% (inactive) | 50.5 | 49 | 1.32% (inactive) | 1.8% (inactive)
4 | CC(=O)c1ccccc1Oc1nc(CN2CCOCC2)nc2scc(-c3cccs3)c12 | 87.5 | 79% (inactive) | 87.5% (inactive) | 73.3% (inactive) | 32.8% (inactive) | 17.1 | 49.9 | -8.24% (inactive) | 2.46% (inactive)
5 | CC1=C(C(=O)OC2CCCCC2)C(c2ccc(C)o2)C2=C(CC(C)(C)CC2=O)N1 (stereo unspecified) | 77.5 | 83% (inactive) | 77.5% (inactive) | 50.5% (inactive) | 13.1% (inactive) | 37.4 | 50.5 | 0.38% (inactive) | -7.83% (inactive)
6 | Cc1cc(C)c2c(n1)nn1c(N3CCN(c4ccccc4C)CC3)cc(C)nc21 | 73.5 | 95.5% (inactive) | 73.5% (inactive) | 92.4% (inactive) | -0.53% (inactive) | 73.6 | 73.1 | 1.18% (inactive) | 6.73% (inactive)
7 | N#CC1=C(SCC(=O)NC23CC4CC(CC(C4)C2)C3)NC(=O)C(C#N)C12CCCCC2 (stereo unspecified) | 74 | 76% (inactive) | 74% (inactive) | 54.1% (inactive) | -5.21% (inactive) | 41 | 35.8 | -5.48% (inactive) | -5.4% (inactive)
8 | Cc1[nH]nc(N=CC2=C(O)CC(C)(C)CC2=O)c1-c1ccc(Cl)cc1 | 94.5 | 94.5% (inactive) | 94.5% (inactive) | 79.4% (inactive) | 1.14% (inactive) | 38.9 | 40.1 | 6.8% (inactive) | 6.83% (inactive)
9 | COc1ccc(OCC(=O)N2CCN(C(=O)COc3ccc(Br)cc3)CC2)cc1 | 84.5 | 95.5% (inactive) | 84.5% (inactive) | 81.3% (inactive) | 7.19% (inactive) | 40.4 | 47.6 | -2.67% (inactive) | 3.71% (inactive)
10 | CCOc1cccc(-n2nnnc2-c2ccc(OC)cc2)c1 | 107 | 90% (inactive) | 107% (inactive) | 49.9% (inactive) | -47.9% (inactive) | 60.4 | 12.5 | -1.04% (inactive) | -4.6% (inactive)
11 | COc1ccc(/C=N/n2cc(-c3ccc(OC)cc3)nc2N)cc1 | 85 | 99% (inactive) | 85% (inactive) | 82.5% (inactive) | -10.3% (inactive) | 63.6 | 53.3 | -1.41% (inactive) | -8% (inactive)
12 | CC(C)(C)n1nnnc1C(c1ccccc1)N1CCc2ccccc2C1 (stereo unspecified) | 107 | 82% (inactive) | 107% (inactive) | 42% (inactive) | 5.93% (inactive) | 43.4 | 49.3 | -7.26% (inactive) | -2.7% (inactive)
13 | COc1ccc(CC(=O)NCc2cccs2)cc1 | 90 | 103% (inactive) | 90% (inactive) | 60.6% (inactive) | -17.3% (inactive) | 77.9 | 60.5 | -4% (inactive) | -8.03% (inactive)
14 | Cc1ccc2nc(NC(=O)C3CCN(S(=O)(=O)c4cccc5nsnc45)CC3)sc2c1 | 85.5 | 63.5% (inactive) | 85.5% (inactive) | 42.8% (inactive) | -10.7% (inactive) | 76.5 | 65.8 | -5.07% (inactive) | 10.3% (inactive)
15 | OC(CN1CCOCC1)Cn1c(-c2cccc(Cl)c2)nc2ccccc21 (stereo unspecified) | 100 | 80% (inactive) | 100% (inactive) | 54.4% (inactive) | -47.5% (inactive) | 66 | 18.5 | -6.75% (inactive) | -1.11% (inactive)
16 | CCCCCSc1nc2c(cnn2-c2ccccc2)c(=O)[nH]1 | 99 | 93.5% (inactive) | 99% (inactive) | 45.2% (inactive) | -3.82% (inactive) | 50.1 | 46.3 | -5.26% (inactive) | -0.17% (inactive)
17 | O=C(c1cc(-c2ccco2)nn1-c1cccc(Cl)c1)N1CCCCC1 | 111 | 84.5% (inactive) | 111% (inactive) | 95% (inactive) | -25.9% (inactive) | 79.2 | 53.3 | -2.24% (inactive) | -1.94% (inactive)

Row | SMILES | viability [1] [%] | Her2 level [2] | viability [3] | viability [4] | differential viability (reversal) ([5]; H69AR cells + 2 uM doxorubicin) | viability [5, 8] [%] | viability [5, 9] [%] | inhibition [6] | inhibition [7]
18 | Cc1c(NC(=O)c2ccc(=O)oc2)c(=O)n(-c2ccccc2)n1C | 96.5 | 89% (inactive) | 96.5% (inactive) | 90.9% (inactive) | -18.7% (inactive) | 67.2 | 48.5 | -4.8% (inactive) | -0.32% (inactive)
19 | CCc1cc2c(=O)c(-c3ccc4c(c3)OCCO4)coc2cc1OC(=O)c1ccco1 | 72.5 | 68% (inactive) | 72.5% (inactive) | 64.3% (inactive) | -13.3% (inactive) | 63.9 | 50.5 | -3.29% (inactive) | 2.79% (inactive)
20 | CCOC(=O)c1oc2ccccc2c1NC(=O)c1cccc(OC)c1OC | 96.5 | 100% (inactive) | 96.5% (inactive) | 51% (inactive) | -68.6% (inactive) | 88.2 | 19.6 | -2.99% (inactive) | -2.22% (inactive)
21 | COc1cccc(Cn2c(-c3nonc3N)nc3ccccc32)c1 | 93.5 | 82% (inactive) | 93.5% (inactive) | 58.2% (inactive) | -46.7% (inactive) | 62.7 | 16 | -2.6% (inactive) | -2.06% (inactive)
22 | CCCc1nc2ccccc2c(=O)n1NC(=O)c1c(O)c2cccc3c2n(c1=O)CCC3 | 113 | 87.5% (inactive) | 113% (inactive) | 83.5% (inactive) | -6.06% (inactive) | 72.1 | 66 | -5.2% (inactive) | 14.1% (inactive)
23 | C=CCn1c(COc2ccc(Cl)cc2)nnc1SCC(=O)N1CC(=O)Nc2ccccc21 | 92 | 76.5% (inactive) | 92% (inactive) | 65.5% (inactive) | -10.9% (inactive) | 73.5 | 62.7 | -5.2% (inactive) | -3.02% (inactive)
24 | CCOC(=O)c1sc(NC(=O)CSc2n[nH]c(-c3ccccc3)n2)c(C#N)c1C | 122 | 65.5% (inactive) | 122% (inactive) | 48.2% (inactive) | 9.27% (inactive) | 32 | 41.3 | -6.27% (inactive) | 2.38% (inactive)
25 | c1ccc2c(-c3nc(C4CCCCC4)no3)cc(-c3ccncc3)nc2c1 | 72.5 | 69% (inactive) | 72.5% (inactive) | 66.6% (inactive) | -5.85% (inactive) | 49.4 | 43.6 | 45.3% (active) | 8.23% (inactive)
26 | CCn1c2ccccc2c2cc(NC(=O)Cc3ccc(S(=O)(=O)N4CCOCC4)s3)ccc21 | 83 | 76.5% (inactive) | 83% (inactive) | 9.02% (active) | -10.1% (inactive) | 60.2 | 50.1 | -1.84% (inactive) | -2.73% (inactive)
27 | COc1ccc(C(C)(C)C)cc1NC(=O)Nc1ccc2c(c1)OCO2 | 108 | 89.5% (inactive) | 108% (inactive) | 64.8% (inactive) | -12% (inactive) | 57.2 | 45.3 | -1.18% (inactive) | 23.4% (inactive)
28 | Cc1ccccc1OCCCN1C(=O)C(=O)c2cccc(C)c21 | 106 | 72% (inactive) | 106% (inactive) | 77.7% (inactive) | -16.4% (inactive) | 49.4 | 33 | 2.56% (inactive) | -1.33% (inactive)
29 | COc1ccc(C2=NOC(C(=O)Nc3cc(Br)ccc3O)C2)cc1OC (stereo unspecified) | 108 | 89% (inactive) | 108% (inactive) | 56.4% (inactive) | -10.5% (inactive) | 70.6 | 60.1 | -6.76% (inactive) | 1.8% (inactive)
30 | Cc1nn(-c2nc3ccccc3s2)c(C)c1Oc1ccccc1O | 102 | 79.5% (inactive) | 102% (inactive) | 20.3% (active) | -6.93% (inactive) | 67 | 60 | -6.13% (inactive) | -0.63% (inactive)
31 | O=C(NCc1ccc2c(c1)OCO2)c1cccc2c1C(=O)N(C1CCCCC1)C2 | 102 | 72.5% (inactive) | 102% (inactive) | 87% (inactive) | -12.7% (inactive) | 71.9 | 59.2 | -0.38% (inactive) | 2.83% (inactive)
32 | CCOC(=O)c1nnc2cc(-c3ccc(Br)cc3)nn2c1C | 76.5 | 93.5% (inactive) | 76.5% (inactive) | 70.3% (inactive) | 6.1% (inactive) | 43.6 | 49.7 | 4.55% (inactive) | -5.24% (inactive)
33 | CCOc1ccc2nc(NC(=O)C3CCCN(S(=O)(=O)c4c(C)noc4C)C3)sc2c1 (stereo unspecified) | 124 | 74% (inactive) | 124% (inactive) | 49.7% (inactive) | -23.4% (inactive) | 71.2 | 47.9 | 6.28% (inactive) | 7.5% (inactive)
34 | CCCNC(=O)c1c(N)n(-c2cc(OC)cc(OC)c2)c2nc3ccccc3nc12 | 89 | 73.5% (inactive) | 89% (inactive) | 38.6% (inactive) | -9.04% (inactive) | 66.7 | 57.6 | -3.87% (inactive) | 2.3% (inactive)
